{"source": "PubChem BioAssay AID1885", "about": "(Broad Institute, 2009)", "note": "About 4,400 (1.5%) of roughly 300,000 compounds were called active. For the sample, actives were picked, then their nearest neighbours and some compounds at random. Unmarked numbers belong to inactive results.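 The calls were made as follows: active = mean inhibition across valid replicates above about 55% (limit read from the data); inconclusive = mean below that limit but half or more replicates reach it; inactive = mean below it, under half of replicates reach it.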", "data": [{"assay": "inhibitors of intracellular T. cruzi growth, primary screen, luminescence, NIH3T3 host cells (AID 1885);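 also: signal also drops with host cell toxicity which is not excluded here; 0% = plate median of DMSO wells and 100% = zero luminescence signal; higher percent means less beta-gal luminescence so fewer parasites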", "details": "T. cruzi beta-gal in NIH3T3, luminescence, 90 h; stronger effect = higher value; concentration not given here", "summary_of_the_method": "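System: mouse NIH/3T3 fibroblasts infected with β-gal-expressing T. cruzi Tulahuen C4 / Input: NIH/3T3 cells, 5,000 per well / Buffer or medium: Low-serum DMEM with 2% FBS / Probe or stimulus: 5000 reporter trypomastigotes per well / Schedule: ≥90 h infection period, 3 h prior cell attachment / Measured by: GalScreen luminescence, 60 min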", "values": [{"smiles": "Cc1cccc(NC(=O)Nc2nnc(-c3ccccc3)o2)c1", "inhibition": "-4.53%"}, {"smiles": "Cc1ccc(C(=O)NNC(=O)C(C)Oc2ccc3ccccc3c2)o1", "note": "(stereo unspecified)", "inhibition": "-1.31%"}, {"smiles": "CCNS(=O)(=O)c1ccc(NC(=O)Nc2cccc(C(F)(F)F)c2)cc1", "inhibition": "61.3% (active)"}, {"smiles": "CCCCCC(=O)N1CCN(S(=O)(=O)c2ccc3c(c2)OCCCO3)CC1", "inhibition": "-5.19%"}, {"smiles": "CCOC(=O)c1ccc(NC(=O)c2ccc(NC(=O)C3CCCO3)cc2)cc1", "note": "(stereo unspecified)", "inhibition": "3.02%"}, {"smiles": "CCN1C(=O)[C@@H]2[C@@H](c3ccc(-c4cccc(Cl)c4)cc3)N3CCC[C@@]3(C(=O)OC)[C@@H]2C1=O", "inhibition": "4.08%"}, {"smiles": "CCOc1ccc(C(=O)CCC(=O)NC2=NCCS2)cc1", "inhibition": "10.9%"}, {"smiles": "CCOc1cc(C(=O)O)ccc1OCCOc1ccccc1", "inhibition": "3.5%"}, {"smiles": "Cc1ccc(CN(Cc2cccnc2)C(=S)Nc2cccc(Cl)c2C)cc1", "inhibition": "3%"}, {"smiles": "O=C(NCCCNC(=O)NC1CCCCC1)NC1CCCCC1", "inhibition": "-9.22%"}, {"smiles": "C=CCNC(=S)N/N=C/c1ccc(C)s1", "inhibition": "50.5%"}, {"smiles": "O=C(NCCC1CCCCN1S(=O)(=O)c1ccc(F)cc1)C(=O)NC1CC1", "note": "(stereo unspecified)", "inhibition": "-6.12%"}, {"smiles": "C/C(=N\\NC(=O)Cc1ccc(Cl)cc1)c1ccccn1", "inhibition": "64.9% (active)"}, {"smiles": "Cc1ccc(C2CC(c3cccc(C)c3)n3nc(N)nc3N2)cc1", "note": "(stereo unspecified)", "inhibition": "36.3%"}, {"smiles": "CCC(C)(C)n1nnnc1C(c1cccs1)N1CCN(Cc2ccccc2)CC1", "note": "(stereo unspecified)", "inhibition": "5.19%"}, {"smiles": "Cc1cccc(C(=O)OC(C)CN2CCCC2)c1", "note": "(stereo unspecified)", "inhibition": "-8.01%"}, {"smiles": "Cc1[nH]c2ccccc2c1CCN(Cc1cccs1)C(=S)NC(C)(C)C", "inhibition": "26.1%"}, {"smiles": "COc1ccc(S(=O)(=O)N2CCSCC2)cc1", "inhibition": "5.81%"}, {"smiles": "O=C(NCc1ccncc1)c1ccc(NS(=O)(=O)c2cccc([N+](=O)[O-])c2)cc1", "inhibition": "-11.6%"}, {"smiles": "CCc1c(C)nc2c(-c3ccccc3)c(C)nn2c1Nc1ccc(NC(C)=O)cc1", "inhibition": "54.5% (active)"}, {"smiles": "COc1cccc(NC(=O)NCc2ccc(F)cc2)c1", "inhibition": "1.25%"}, {"smiles": "CNC(=S)N/N=C/c1ccc(N2CCOCC2)s1", "inhibition": "57.6% (active)"}, {"smiles": "O=C(CSc1ncnc2c1nnn2Cc1ccc(F)cc1)NC1CCCC1", "inhibition": "59.1% (active)"}, {"smiles": "Cc1ncn(C23CC4CC(CC(O)(C4)C2)C3)n1", "inhibition": "5.6%"}, {"smiles": "COC(=O)c1c(-c2ccsc2)oc2ccc(-c3cc(OC)c(OC)c(OC)c3)cc12", "inhibition": "34%"}, {"smiles": "COc1ccc(NC(=O)CN(C)C(=O)/C=C/c2cn(Cc3ccccc3)nc2-c2cccnc2)cc1", "inhibition": "4%"}, {"smiles": "Cc1ccc(C)c(NC(=S)NNC(=O)c2csc(C)c2)c1", "inhibition": "6.88%"}, {"smiles": "COc1ccc(NC(=O)CN(C)C(=O)CC2CCCCC2)cc1", "inhibition": "-3.55%"}, {"smiles": "CCc1cccc(C)c1NC(=O)COC(=O)CNC(=O)c1cccs1", "inhibition": "-15.5%"}, {"smiles": "O=C(Nc1ccc2ccccc2c1)Nc1ccc2snnc2c1", "inhibition": "57.6% (active)"}, {"smiles": "COc1ccc(S(=O)(=O)N(CC(=O)N/N=C/c2ccccc2C(=O)O)c2ccccc2OC)cc1", "inhibition": "20.6%"}, {"smiles": "COC(=O)[C@]1(C)N[C@H](c2ccc(-c3ccc(Cl)c(Cl)c3)cc2)[C@@H]2C(=O)N(C)C(=O)[C@@H]21", "inhibition": "-12.4%"}, {"smiles": "COC(=O)C1=C[C@@H](C(=O)OC)[C@@H]2C3=C(C(=O)[C@]2(C)NC(=O)c2ccccc2)[C@H](C)n2c(=O)n(C)c(=O)n2[C@@H]3C1", "inhibition": "11.2%"}, {"smiles": "OCC1(Cc2ccccc2)CCN(Cc2cc3ccccc3o2)CC1", "inhibition": "16.6%"}, {"smiles": "COc1cccc(N(CC(=O)NC2CCCCCC2)S(=O)(=O)c2ccccc2)c1", "inhibition": "21.4%"}, {"smiles": "COc1ccc(/C=C/C(=O)Nc2c(C)nn(C)c2C)cc1COc1ccc(Br)cc1", "inhibition": "30.9%"}, {"smiles": "COC(=O)c1ccc(SCc2ccccc2)nc1", "inhibition": "-10.6%"}, {"smiles": "Cn1ccc(=Nc2ccc(NC(=O)c3ccc(N=c4ccn(C)c5ccc([N+](=O)[O-])cc45)cc3)cc2)cc1", "inhibition": "33.3%"}, {"smiles": "CN1CCN(C(=O)c2ccccc2NC(=O)COc2ccccc2Cl)CC1", "inhibition": "-5.23%"}, {"smiles": "COC(=O)c1ccccc1NC(=S)NC(=O)c1ccccc1F", "inhibition": "-19.3%"}, {"smiles": "O=C(NCc1ccccc1)C1=C[C@H](C2CC2)C[C@H](OCc2ccc(CO)cc2)O1", "inhibition": "15%"}, {"smiles": "Cc1ccc(S(=O)(=O)N2CCC(C(=O)NCCC3=CCCCC3)CC2)cc1C", "inhibition": "8.76%"}, {"smiles": "C=CCn1c(SCCOc2ccc(OC)cc2)nnc1C(NC(=O)c1ccc(OC)cc1)C(C)C", "note": "(stereo unspecified)", "inhibition": "4.8%"}, {"smiles": "CCn1c(-c2cc(OC)ccc2OC)csc1=Nc1c(C)n(C)n(-c2ccccc2)c1=O", "inhibition": "13.7%"}, {"smiles": "Cc1ccc(-c2cn(S(=O)(=O)c3cccc([N+](=O)[O-])c3)nc2N)cc1", "inhibition": "63.5% (active)"}, {"smiles": "COc1cccc(CNCCc2c[nH]c3ccccc23)c1OCc1ccccc1F", "inhibition": "39.3%"}, {"smiles": "CC(=O)c1ccc(S(=O)(=O)N2CCN(c3nc4c(C)c(C)ccc4cc3C#N)CC2)cc1", "inhibition": "63.6% (active)"}, {"smiles": "COc1cc2ccccc2cc1C(=O)Nc1ccncc1", "inhibition": "6.55%"}, {"smiles": "O=S(=O)(Nc1cccc(-c2ccc(N3CCOCC3)nn2)c1)c1ccc(Cl)c(Cl)c1", "inhibition": "-4.53%"}, {"smiles": "COC(=O)C(C)Sc1ccc2nnc(-c3cccc(F)c3)n2n1", "note": "(stereo unspecified)", "inhibition": "19%"}, {"smiles": "Cc1cc(C)n(S(=O)(=O)c2cccc([N+](=O)[O-])c2)n1", "inhibition": "19.3%"}, {"smiles": "CCCN(CCC)c1nc2c(C)cccn2c(=O)c1/C=C1/SC(=S)N(Cc2ccco2)C1=O", "inhibition": "68.2% (active)"}, {"smiles": "COc1ccc2oc(=O)cc(CN3CCOCC3)c2c1", "inhibition": "-6.42%"}, {"smiles": "O=C(NCc1cccnc1)c1cc(S(=O)(=O)N2CCOCC2)c(Cl)cc1Cl", "inhibition": "3.92%"}, {"smiles": "Cc1cccc(C(=O)NCCCN(C)CCCNC(=O)c2cccc(C)c2)c1", "inhibition": "66.4% (active)"}, {"smiles": "COc1cccc(NC(=O)c2nn(C34CC5CC(CC(C5)C3)C4)cc2[N+](=O)[O-])c1", "inhibition": "16.7%"}]}]}
